Activity calls are given as the source filed them. No cut-off for these calls is given here.
Tests used:
[1] = system: SUNE1; test: Effect on total MNK1 protein expression in human SUNE1 cells incubated for 24 hrs by Western blot analysis relative to control; assay type: ADME, cell-based; conditions: sune1, 24 h
In short: (§1)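 Cells treated 24 h at 1 µM. The test compound was also given 6 h. Cells harvested, trypsinised and washed twice in cold PBS, then lysed in RIPA buffer on ice and sonicated. Lysate centrifuged cold at 10000 g for 30 min. Supernatant protein quantified, run on SDS-PAGE, transferred to PVDF and probed for ERK1/2, pERK1/2, MNK1, eIF4E and p-eIF4E.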

[2] = biological target: T1, MAP kinase-interacting serine/threonine-protein kinase 1 (Homo sapiens, UniProt Q9BUB5); test: Inhibition of human MNK1 using CREBtide substrate by gamma-[32P]-ATP competitive inhibition assay
In short: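 Run as the Eurofins KinaseProfiler radiometric assay, competitive with γ-[32P]-ATP. IC50 taken as the mean of independent experiments; the footnote gives two.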
Target sequence in this assay (Q9BUB5 whole entry): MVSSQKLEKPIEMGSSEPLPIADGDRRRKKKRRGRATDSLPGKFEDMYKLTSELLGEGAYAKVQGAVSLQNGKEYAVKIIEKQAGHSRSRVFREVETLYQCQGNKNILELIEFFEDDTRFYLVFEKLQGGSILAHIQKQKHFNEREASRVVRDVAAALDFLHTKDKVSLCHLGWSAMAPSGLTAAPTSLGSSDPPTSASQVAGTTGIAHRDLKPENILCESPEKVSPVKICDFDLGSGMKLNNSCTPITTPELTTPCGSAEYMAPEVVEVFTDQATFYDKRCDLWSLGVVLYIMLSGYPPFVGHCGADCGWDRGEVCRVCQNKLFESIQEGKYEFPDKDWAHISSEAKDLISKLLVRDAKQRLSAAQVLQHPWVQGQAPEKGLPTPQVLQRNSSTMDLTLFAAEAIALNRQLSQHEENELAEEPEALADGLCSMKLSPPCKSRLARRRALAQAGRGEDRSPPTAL

[3] = system: SUNE1; test: Induction of apoptosis in human SUNE1 cells assessed as necrotic cells at 1 uM incubated for 24 hrs by Annexin-V/propidium iodide staining based flow cytometric method (reference value: 1.07%); assay type: functional
[4] = system: SUNE1; test: Induction of apoptosis in human SUNE1 cells assessed as late apoptotic cells at 1 uM incubated for 24 hrs by Annexin-V/propidium iodide staining based flow cytometric method (reference value: 4.11%); assay type: functional
[5] = system: 786-0; test: Induction of apoptosis in human 786-O cells incubated for 24 hrs by Annexin-V/propidium iodide staining based flow cytometric method; assay type: functional, cell-based
[6] = system: SUNE1; test: Induction of apoptosis in human SUNE1 cells assessed as viable cells at 1 uM incubated for 24 hrs by Annexin-V/propidium iodide staining based flow cytometric method (reference value: 93.79%); assay type: functional; conditions: SUNE1, 24 h, read-out: Activity
[7] = species on record: Homo sapiens; test: Cytotoxicity against human HNE1 cells assessed as decrease in cell viability incubated for 24 hrs by MTT assay; assay type: functional, cell-based
In short: (§2)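 IC50 from an 8–10 point concentration gradient by MTT assay. Panel covers renal cell carcinoma and nasopharyngeal carcinoma lines. Values are mean ± SD, n = 3.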

[8] = system: 786-0; test: Induction of apoptosis in human 786-O cells assessed as early apoptotic cells at 5 uM incubated for 24 hrs by Annexin-V/propidium iodide staining based flow cytometric method (reference value: 1.74%); assay type: functional
[9] = system: 786-0; test: Induction of apoptosis in human 786-O cells assessed as late apoptotic cells at 5 uM incubated for 24 hrs by Annexin-V/propidium iodide staining based flow cytometric method (reference value: 3.80%); assay type: functional
[10] = system: SUNE1; test: Effect on total eIF4E protein expression in human SUNE1 cells incubated for 24 hrs by Western blot analysis relative to control; assay type: ADME, cell-based; conditions: sune1, 24 h; in short: as §1
[11] = system: 786-0; test: Induction of apoptosis in human 786-O cells assessed as necrotic cells at 5 uM incubated for 24 hrs by Annexin-V/propidium iodide staining based flow cytometric method (reference value: 0.83%); assay type: functional
[12] = system: SUNE1; test: Induction of apoptosis in human SUNE1 cells assessed as necrotic cells at 5 uM incubated for 24 hrs by Annexin-V/propidium iodide staining based flow cytometric method (reference value: 1.07%); assay type: functional
[13] = system: SUNE1; test: Induction of apoptosis in human SUNE1 cells assessed as early apoptotic cells at 5 uM incubated for 24 hrs by Annexin-V/propidium iodide staining based flow cytometric method (reference value: 1.03%); assay type: functional
[14] = system: 786-0; test: Effect on total ERK1/2 protein expression in human 786-O cells incubated for 24 hrs by Western blot analysis relative to control; assay type: cell-based; conditions: 786-0, 24 h; in short: as §1
[15] = system: SUNE1; test: Effect on total ERK1/2 protein expression in human SUNE1 cells incubated for 24 hrs by Western blot analysis relative to control; assay type: ADME, cell-based; conditions: sune1, 24 h; in short: as §1
[16] = system: 786-0; test: Induction of apoptosis in human 786-O cells assessed as necrotic cells at 1 uM incubated for 24 hrs by Annexin-V/propidium iodide staining based flow cytometric method (reference value: 0.83%); assay type: functional
[17] = system: A498; test: Cytotoxicity against human A498 cells assessed as decrease in cell viability incubated for 24 hrs by MTT assay; assay type: functional, cell-based; in short: as §2
[18] = system: 786-0; test: Effect on total eIF4E protein expression in human 786-O cells incubated for 24 hrs by Western blot analysis relative to control; assay type: cell-based; conditions: 786-0, 24 h; in short: as §1
[19] = system: SUNE1; test: Cytotoxicity against human SUNE1 cells assessed as decrease in cell viability incubated for 24 hrs by MTT assay; assay type: functional, cell-based; in short: as §2
[20] = system: 786-0; test: Effect on total MNK1 protein expression in human 786-O cells incubated for 24 hrs by Western blot analysis relative to control; assay type: cell-based; conditions: 786-0, 24 h; in short: as §1
[21] = system: SUNE1; test: Induction of apoptosis in human SUNE1 cells assessed as viable cells at 5 uM incubated for 24 hrs by Annexin-V/propidium iodide staining based flow cytometric method (reference value: 93.79%); assay type: functional; conditions: SUNE1, 24 h, read-out: Activity
[22] = system: 786-0; test: Induction of apoptosis in human 786-O cells assessed as viable cells at 5 uM incubated for 24 hrs by Annexin-V/propidium iodide staining based flow cytometric method (reference value: 93.63%); assay type: functional; conditions: 786-0, 24 h, read-out: Activity
[23] = system: SUNE1; test: Induction of apoptosis in human SUNE1 cells assessed as early apoptotic cells at 1 uM incubated for 24 hrs by Annexin-V/propidium iodide staining based flow cytometric method (reference value: 1.03%); assay type: functional
[24] = system: 786-0; test: Induction of apoptosis in human 786-O cells assessed as viable cells at 1 uM incubated for 24 hrs by Annexin-V/propidium iodide staining based flow cytometric method (reference value: 93.63%); assay type: functional; conditions: 786-0, 24 h, read-out: Activity
[25] = system: SUNE1; test: Induction of apoptosis in human SUNE1 cells assessed as late apoptotic cells at 5 uM incubated for 24 hrs by Annexin-V/propidium iodide staining based flow cytometric method (reference value: 4.11%); assay type: functional
[26] = biological target: T2, Mitogen-activated protein kinase; ERK1/ERK2 (Homo sapiens) (UniProt P27361+P28482); test: Inhibition of ERK1/2 phosphorylation in human SUNE1 cells at 1 uM incubated for 24 hrs by Western blot analysis relative to control; assay type: cell-based; in short: as §1
[27] = system: 786-0; test: Induction of apoptosis in human 786-O cells assessed as late apoptotic cells at 1 uM incubated for 24 hrs by Annexin-V/propidium iodide staining based flow cytometric method (reference value: 3.80%); assay type: functional
[28] = biological target: T1, MAP kinase-interacting serine/threonine-protein kinase 1; test: Inhibition of MNK1 in human 786-O cells assessed as decrease in eIF4E phosphorylation at 1 uM incubated for 24 hrs by Western blot analysis relative to control; assay type: cell-based; in short: as §1
Target sequence in this assay (Q9BUB5 whole entry, looked up): as the sequence (Q9BUB5 whole entry) above

[29] = biological target: T2, Mitogen-activated protein kinase; ERK1/ERK2 (Homo sapiens); test: Inhibition of ERK1/2 phosphorylation in human 786-O cells at 1 uM incubated for 24 hrs by Western blot analysis relative to control; assay type: cell-based; in short: as §1
[30] = system: SUNE1; test: Induction of apoptosis in human SUNE1 cells incubated for 24 hrs by Annexin-V/propidium iodide staining based flow cytometric method (reference value: 93.79%); assay type: functional, cell-based
[31] = system: CAKI-1; test: Cytotoxicity against human Caki1 cells assessed as decrease in cell viability incubated for 24 hrs by MTT assay; assay type: functional, cell-based; in short: as §2
[32] = system: 786-0; test: Induction of apoptosis in human 786-O cells assessed as early apoptotic cells at 1 uM incubated for 24 hrs by Annexin-V/propidium iodide staining based flow cytometric method (reference value: 1.74%); assay type: functional
[33] = system: 786-0; test: Cytotoxicity against human 786-O cells assessed as decrease in cell viability incubated for 24 hrs by MTT assay; assay type: functional, cell-based; in short: as §2
[34] = system: CNE; test: Cytotoxicity against human CNE1 cells assessed as decrease in cell viability incubated for 24 hrs by MTT assay; assay type: functional, cell-based; in short: as §2
[35] = system: CNE-2; test: Cytotoxicity against human CNE2 cells assessed as decrease in cell viability incubated for 24 hrs by MTT assay; assay type: functional, cell-based; in short: as §2

T2 sequence (P27361 whole entry, looked up): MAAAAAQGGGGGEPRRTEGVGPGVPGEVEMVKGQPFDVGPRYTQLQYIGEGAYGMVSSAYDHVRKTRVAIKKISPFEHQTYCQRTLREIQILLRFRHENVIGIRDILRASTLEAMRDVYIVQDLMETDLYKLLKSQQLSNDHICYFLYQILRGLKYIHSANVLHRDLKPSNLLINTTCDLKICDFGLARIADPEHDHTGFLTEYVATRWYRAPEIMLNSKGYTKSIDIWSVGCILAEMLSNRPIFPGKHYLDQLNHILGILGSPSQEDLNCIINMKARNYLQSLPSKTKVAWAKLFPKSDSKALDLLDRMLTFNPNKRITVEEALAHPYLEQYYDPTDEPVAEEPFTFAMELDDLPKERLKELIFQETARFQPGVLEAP
T2 sequence (P28482 whole entry, looked up): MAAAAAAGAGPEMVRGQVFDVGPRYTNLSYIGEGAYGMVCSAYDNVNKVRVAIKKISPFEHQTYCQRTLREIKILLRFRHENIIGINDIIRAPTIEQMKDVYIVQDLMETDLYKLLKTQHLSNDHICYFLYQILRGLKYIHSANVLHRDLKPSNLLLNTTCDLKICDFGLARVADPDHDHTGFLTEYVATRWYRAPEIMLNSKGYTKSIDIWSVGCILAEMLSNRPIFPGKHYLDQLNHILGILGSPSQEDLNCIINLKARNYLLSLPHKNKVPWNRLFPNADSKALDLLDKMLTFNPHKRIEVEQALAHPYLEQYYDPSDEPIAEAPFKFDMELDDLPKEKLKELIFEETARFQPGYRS

## COc1ccc(S(=O)(=O)N2CCc3c(sc4ncnc(Nc5ccc(F)cc5OC)c34)C2)cc1
[1]
  Activity: Non-Toxic
[2]
  IC50: 650 nM
[3]
  Activity: 10.6%
[4]
  Activity: 18.18%
[5]
  Activity: Dose-dependent effect
[6]
  viability at 1 µM: 36.6%
[7]
  Activity: Active
[8]
  Activity: 37.44%
[9]
  Activity: 11.79%
[10]
  Activity: Non-Toxic
[11]
  Activity: 7.88%
[12]
  Activity: 3.52%
[13]
  Activity: 49.87%
[14]
  Activity: Non-Toxic
[15]
  Activity: Non-Toxic
[16]
  Activity: 4.64%
[17]
  Activity: Active
[18]
  Activity: Non-Toxic
[19]
  Activity: Active
[20]
  Activity: Non-Toxic
[21]
  viability at 5 µM: 35.9%
[22]
  viability at 5 µM: 42.9%
[23]
  Activity: 34.6%
[24]
  viability at 1 µM: 68.9%
[25]
  Activity: 10.61%
[26]
  inhibition: inactive
[27]
  Activity: 8.5%
[28]
  inhibition: Dose-dependent effect
[29]
  inhibition: inactive
[30]
  Activity: Dose-dependent effect
[31]
  Activity: Active
[32]
  Activity: 17.94%
[33]
  Activity: Active
[34]
  Activity: Active
[35]
  Activity: Active

Reference: ChEMBL document CHEMBL4340542, “Design, synthesis and biological evaluation of 4-aniline-thieno[2,3-d]pyrimidine derivatives as MNK1 inhibitors against renal cell carcinoma and nasopharyngeal carcinoma” (Bioorg Med Chem, 2019)
